From ChEMBL document CHEMBL1144414, “C-5-disubstituted barbiturates as potential molecular probes for noninvasive matrix metalloproteinase imaging” (J Med Chem, 2005)

Assays:
Homo sapiens = organism: Homo sapiens; assay: Ratio of IC50 for human Matrix metalloprotease 2 binding and Matrix metalloprotease 9
[1] = Partition coefficient (logD7.4); format: physicochemical; settings: octanol/water, pH 7.4
[2] = molecular target: T1, 72 kDa type IV collagenase (Homo sapiens, UniProt P08253); assay: In vitro inhibition of human Matrix metalloprotease 2
Summary of the method: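 Human active MMP-2 (1 nM) preincubated with inhibitor (10 pM to 1 mM) in 50 mM Tris·HCl pH 7.5, 0.2 M NaCl, 5 mM CaCl2, 20 µM ZnSO4, 0.05% Brij 35, 37 °C, 30 min. Fluorogenic Mca-Pro-Leu-Gly-Leu-Dpa-Ala-Arg-NH2 substrate (10 µL of 50 µM into 90 µL) added. Fluorescence (ex 330/em 390 nm) followed at 37 °C. Initial 10-min rates fitted by nonlinear regression for IC50.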

[3] = molecular target: T2, Matrix metalloproteinase-9 (Homo sapiens, UniProt P14780); assay: (§1) In vitro inhibition of human Matrix metalloprotease 9
Summary of the method: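 Human active MMP-9 (2 nM) preincubated 30 min at 37 °C with inhibitor (10 pM to 1 mM) in 50 mM Tris·HCl pH 7.5, 0.2 M NaCl, 5 mM CaCl2, 20 µM ZnSO4, 0.05% Brij 35. Fluorogenic Mca-Pro-Leu-Gly-Leu-Dpa-Ala-Arg-NH2 substrate added from a 50 µM stock. Fluorescence (ex 330/em 390 nm) followed at 37 °C. Initial 10-min linear rates versus dose; IC50 by nonlinear regression.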

[4] = molecular target: T2, Matrix metalloproteinase-9; assay: In vitro inhibition of human Matrix metalloprotease 9; I.A.=inactive
Summary of the method: (§2)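 Human active enzyme, MMP-2 at 1 nM or MMP-9 at 2 nM, preincubated 30 min at 37 °C with inhibitor (10 pM to 1 mM) in 50 mM Tris·HCl pH 7.5, 0.2 M NaCl, 5 mM CaCl2, 20 µM ZnSO4, 0.05% Brij 35. Mca-PLGL-Dpa-AR-NH2 substrate added, fluorescence followed at 37 °C (ex 330/em 390 nm). Initial 10-min rates fitted by nonlinear regression for IC50.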

[5] = molecular target: T1, 72 kDa type IV collagenase; assay: In vitro inhibition of human Matrix metalloprotease 2; I.A.=inactive; summary of the method: as §2
[6] = molecular target: T2, Matrix metalloproteinase-9; assay: as §1; remark: listed apart in the source

T2 sequence (P14780 whole entry): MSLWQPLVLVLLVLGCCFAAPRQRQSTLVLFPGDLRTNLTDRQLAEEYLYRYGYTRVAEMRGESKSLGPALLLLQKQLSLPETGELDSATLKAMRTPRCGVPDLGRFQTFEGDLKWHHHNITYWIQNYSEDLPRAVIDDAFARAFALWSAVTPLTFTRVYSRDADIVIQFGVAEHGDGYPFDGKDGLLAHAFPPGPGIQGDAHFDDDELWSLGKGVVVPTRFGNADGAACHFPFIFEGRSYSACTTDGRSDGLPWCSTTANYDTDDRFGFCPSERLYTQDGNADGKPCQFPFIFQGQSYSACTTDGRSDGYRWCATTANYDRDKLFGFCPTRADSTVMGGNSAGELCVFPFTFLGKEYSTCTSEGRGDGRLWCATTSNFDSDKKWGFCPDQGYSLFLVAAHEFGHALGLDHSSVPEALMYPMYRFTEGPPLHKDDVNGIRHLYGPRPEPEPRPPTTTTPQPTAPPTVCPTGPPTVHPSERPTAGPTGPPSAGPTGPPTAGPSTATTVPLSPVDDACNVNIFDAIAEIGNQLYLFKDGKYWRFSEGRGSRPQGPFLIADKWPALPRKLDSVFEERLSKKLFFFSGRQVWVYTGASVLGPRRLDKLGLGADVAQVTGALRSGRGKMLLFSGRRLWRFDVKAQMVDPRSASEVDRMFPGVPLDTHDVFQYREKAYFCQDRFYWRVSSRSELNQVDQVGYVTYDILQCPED
T1 sequence (P08253 whole entry): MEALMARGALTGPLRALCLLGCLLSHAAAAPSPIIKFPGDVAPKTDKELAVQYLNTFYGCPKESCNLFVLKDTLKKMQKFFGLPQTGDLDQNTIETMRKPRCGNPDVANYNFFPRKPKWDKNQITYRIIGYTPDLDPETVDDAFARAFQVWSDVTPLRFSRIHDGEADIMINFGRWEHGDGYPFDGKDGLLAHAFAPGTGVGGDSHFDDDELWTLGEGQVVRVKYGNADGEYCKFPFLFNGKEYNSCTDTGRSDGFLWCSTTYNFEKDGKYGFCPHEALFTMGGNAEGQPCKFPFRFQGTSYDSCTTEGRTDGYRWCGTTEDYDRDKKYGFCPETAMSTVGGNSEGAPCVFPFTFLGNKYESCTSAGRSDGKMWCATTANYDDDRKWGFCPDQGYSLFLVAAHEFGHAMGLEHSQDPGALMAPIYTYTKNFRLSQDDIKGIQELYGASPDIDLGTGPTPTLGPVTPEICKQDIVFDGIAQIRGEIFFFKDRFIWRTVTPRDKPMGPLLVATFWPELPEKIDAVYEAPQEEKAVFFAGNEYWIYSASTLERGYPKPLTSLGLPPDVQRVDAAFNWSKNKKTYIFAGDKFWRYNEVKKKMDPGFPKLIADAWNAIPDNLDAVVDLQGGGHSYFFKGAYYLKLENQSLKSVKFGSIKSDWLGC

Row | SMILES | Selectivity (Homo sapiens) | logD [1] | IC50 [2] [nM] | IC50 [3] [nM] | IC50 [4] | IC50 [5] | IC50 [6] [nM]
1 | CC(C)N1CCN(C2(c3ccc(Oc4ccc(Br)cc4)cc3)C(=O)NC(=O)NC2=O)CC1 | 26 | 4.47 |  |  |  |  | 
2 | O=C1NC(=O)C(c2ccc(Oc3ccc(Br)cc3)cc2)(N2CCN(c3ccc(F)cc3)CC2)C(=O)N1 | 0.63 | 6.11 |  |  |  |  | 
3 | C[Si](C)(C)c1ccc(N2CCN(C3(c4ccc(Oc5ccc(Br)cc5)cc4)C(=O)NC(=O)NC3=O)CC2)cc1 | 2.7 | 8.32 | 1500 | 550 |  |  | 
4 | NCCN1CCN(C2(c3ccc(Oc4ccc(Br)cc4)cc3)C(=O)NC(=O)NC2=O)CC1 | 0.71 | 0.78 | 10 | 14 |  |  | 
5 | O=C1NC(=O)C(c2ccc(Oc3ccc(Br)cc3)cc2)(N2CCN(c3ccc(I)cc3)CC2)C(=O)N1 | 8.6 | 7.22 | 86 | 10 |  |  | 
6 | O=C1NC(=O)C(c2ccc(Oc3ccc(Br)cc3)cc2)(N2CCN(CCO)CC2)C(=O)N1 | 2.3 | 3.42 |  |  |  |  | 
7 | O=C1NC(=O)C(c2ccc(Oc3ccc(Br)cc3)cc2)(N2CCN(CCBr)CC2)C(=O)N1 | 1.2 | 4.67 | 30 | 26 |  |  | 
8 | O=C1NC(=O)C(c2ccc(Oc3ccc(Br)cc3)cc2)C(=O)N1 |  | 0.41 | 3700 |  |  |  | 
9 | COc1ccc(Oc2ccc(C3(N4CCN(CCO)CC4)C(=O)NC(=O)NC3=O)cc2)cc1 | 1.5 | 1.79 |  |  |  |  | 
10 | O=C1NC(=O)C(c2ccc(Oc3ccc(Br)cc3)cc2)(N2CCN(C(=O)c3cccc(I)c3)CC2)C(=O)N1 | 0.75 | 5.86 | 15 | 20 |  |  | 
11 | CC(C)[C@@H](NS(=O)(=O)c1ccc(C#CCCCC[18F])cc1)C(=O)O |  |  | 1900 |  |  |  | 
12 | COCCN1CCN(C2(c3ccc(Oc4ccc(OC)cc4)cc3)C(=O)N(C)C(=O)N(C)C2=O)CC1 |  | 0.95 |  |  | Not Active | Not Active | 
13 | O=C1NC(=O)C(c2ccc(Oc3ccc(Br)cc3)cc2)(N2CCNCC2)C(=O)N1 | 2.5 | 3.04 | 5 | 2 |  |  | 
14 | O=C1NC(=O)C(c2ccc(Oc3ccc(Br)cc3)cc2)(N2CCN(c3ccc([N+](=O)[O-])cc3)CC2)C(=O)N1 | 0.28 | 6.27 | 16 | 57 |  |  | 
15 | CC(C)[C@@H](NS(=O)(=O)c1ccc(NC(=O)c2ccc(O[11CH3])cc2)cc1)C(=O)O |  |  | 110 |  |  |  | 200
16 | O=C1NC(=O)C(c2ccc(Oc3ccc(I)cc3)cc2)(N2CCN(CCO)CC2)C(=O)N1 | 3.5 | 3.68 |  |  |  |  | 
17 | O=C1NC(=S)NC(=O)C1(c1ccc(Oc2ccc(Br)cc2)cc1)N1CCN(CCO)CC1 |  | 3.85 | 7.21 |  |  |  | 
18 | O=C(O)CCN1CCN(C2(c3ccc(Oc4ccc(Br)cc4)cc3)C(=O)NC(=O)NC2=O)CC1 | 3.3 | 0.81 | 85 | 26 |  |  | 
